Bioassay records: PubChem, Johns Hopkins Ion Channel Center
Compounds with a hit are over-represented: about 3.7% of the library has one in this group of screens.
Kir21 inh = inhibitors of mouse Kir2.1 inward-rectifier potassium channel; Inward rectifier potassium channel 2 (Mus musculus), P35561; HEK293-Kir2.1, FluxOR thallium flux fluorescence; active compounds read low; B-score at 10 µM; 310,000 tested, 0.85% active; AID 1672, 2009;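 active = fluorescence ratio B-score at or below minus 3 SD of library scores, with starting-brightness B-score within 2 SD, cut at about -4.2 in these data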;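 also: channel flux triggered by added potassium and thallium sulfate stimulus; B-score of peak minus minimum fluorescence over baseline after thallium stimulus; more negative B-score means stronger Kir2.1 block with less thallium influx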
Target sequence (P35561 whole entry, looked up): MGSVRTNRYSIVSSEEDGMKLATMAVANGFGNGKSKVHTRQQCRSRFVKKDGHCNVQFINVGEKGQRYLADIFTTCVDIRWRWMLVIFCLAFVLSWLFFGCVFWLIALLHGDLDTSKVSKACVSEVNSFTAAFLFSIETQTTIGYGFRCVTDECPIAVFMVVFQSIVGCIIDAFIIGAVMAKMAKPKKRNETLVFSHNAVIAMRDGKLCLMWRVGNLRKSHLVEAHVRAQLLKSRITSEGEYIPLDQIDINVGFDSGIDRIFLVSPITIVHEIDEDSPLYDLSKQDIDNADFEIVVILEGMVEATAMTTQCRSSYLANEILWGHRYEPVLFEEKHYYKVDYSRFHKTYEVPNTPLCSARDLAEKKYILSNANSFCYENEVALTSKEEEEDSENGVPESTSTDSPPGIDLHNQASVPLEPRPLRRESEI
hERG protect = hERG rescue from dofetilide block, primary screen, cell-based, CHO-hERG, FluxOR thallium flux, dofetilide IC70. 310,000 tested, 0.51% active. Voltage-gated inwardly rectifying potassium channel KCNH2 (Homo sapiens), Q12809. dofetilide IC70 present. activation (rescue from dofetilide block), less the hit threshold, % at 10 µM. AID 1511, 2009;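 active = activation above the mean of controls blocked by dofetilide plus 5 SD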;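 also: thallium influx through hERG after potassium depolarization seen as dye fluorescence rise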
KCNK3 inh = human KCNK3 channel inhibitors, primary screen, CHO cells, FluxOR thallium flux, B-score | B-score at 10 µM | AID 602410, 2012 | FluxOR fluorescence; active compounds read low | Potassium channel subfamily K member 3 (Homo sapiens), O14649 | 340,000 tested, 0.84% active;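 active = B-score under library mean minus 4 SD, starting fluorescence ratio at most library mean plus 5 SD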;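 also: more negative B-score means stronger inhibition of thallium flux through KCNK3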
KCNQ1 block = inhibitors of human KCNQ1 channel, primary screen, cell-based, thallium flux, high-throughput | CHO-K1 KCNQ1, FluxOR thallium flux fluorescence; active compounds read high | 310,000 tested, 1.3% active | AID 2642, 2010 | Potassium voltage-gated channel subfamily KQT member 1 (Homo sapiens), P51787 | B-score at 10 µM;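 active = compounds whose thallium flux B-score, printed positive for inhibition, exceeds three library SD while starting fluorescence stays within three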;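 also: channel opened by potassium depolarization with thallium stimulus after 20 min compound exposure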
KCNK9 inh = KCNK9 potassium channel inhibitors, primary screen, HEK293 cells, thallium flux; Potassium channel subfamily K member 9 (Homo sapiens), Q9NPC2; FluxOR thallium flux fluorescence; active compounds read low; B-score at 10 µM; 310,000 tested, 1.2% active; AID 488922, 2010;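 active = ratio B-score over 3 SD below the library mean, with starting fluorescence within 5 SD of its mean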;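 also: negative B-score means less thallium flux so channel inhibition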
KCNQ1 act = potentiators or activators of KCNQ1 channel, primary screen, cell-based, thallium flux, high-throughput; B-score at 10 µM; AID 2648, 2010; 310,000 tested, 0.35% active; CHO-K1 KCNQ1, thallium flux FluxOR fluorescence; active compounds read high; Potassium voltage-gated channel subfamily KQT member 1 (Homo sapiens), P51787;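 active = fluorescence ratio B-score, a plate-corrected score, at least three library SD, with initial intensity B-score within 5 SD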
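Assay system: CHO-K1 cells stably expressing KCNQ1; Medium: assay buffer with matched DMSO; Also added: K+/Tl+ depolarizing stimulus; Dosing: single dose; Timing: dye 90 min, compound 20 min, room temperature; Measured by: kinetic FluxOR thallium fluorescence, 10-s 1-Hz baseline, 110-s post-stimulus read; Read-out: peak-minus-minimum fluorescence over initial fluorescence, negative-control normalized, B-scored.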
KCNK9 inh conf = KCNK9 potassium channel inhibitors, confirmation, HEK293 cells, thallium flux, duplicate; shares compounds with KCNK9 inh; FluxOR thallium flux fluorescence; inhibition, % at 10 µM; 4,900 tested, 43% active; AID 492992, 2010;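 active = thallium signal inhibited by more than 5 SD of the compound-free buffer control wells, on both duplicate plates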
Kir2-1 spec = mouse Kir2.1 channel inhibition, confirmation, selectivity assay for KCNK9 modulator project, cell-based, HEK293, thallium flux; shares compounds with KCNK9 inh; Kir2.1 cells, FluxOR thallium flux fluorescence; inhibition, % at 10 µM; 4,900 tested, 4% active;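 active = thallium signal drop more than 5 SD beyond the mean of the no-compound control wells, seen in both duplicate plates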;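 also: signal is fluorescence rise after thallium addition divided by baseline fluorescence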
HEK293 Tl ctr = thallium flux in non-induced HEK293 cells, confirmation, counter-screen for KCNK9 inhibitor project, cell-based, second counter screen, non-induced KCNK9-HEK293. shares compounds with KCNK9 inh. FluxOR thallium flux. inhibition, % at 10 µM. 4,900 tested, 40% active;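 active = thallium signal drop beyond 5 SD of the untreated control mean, on both duplicate plates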
Each line names hits and unclear results; the compound was inactive in the other large screens (follow-up assays come after a bar, where shown).

Cc1cccc(NC(=O)/C(C#N)=C\c2ccc(C(=O)O)cc2)c1	none
CNC(=O)C1CC(=O)N(c2ccc(OCC(=O)NCc3ccccc3)cc2)C1 (centres undefined)	none
Cc1cccc(N2CCN(C(=S)c3ccc4c(c3)OCO4)CC2)c1	none (no result: Kir21 inh, hERG protect, KCNQ1 block, KCNK9 inh, KCNQ1 act)
Cc1ccc(C(=O)OCC(=O)NNC(=O)c2cccs2)c(O)c1	none
Cc1cc2[nH]c3c4ccccc4nc(C)c3c2cc1C	none (no result: Kir21 inh, hERG protect, KCNQ1 block, KCNK9 inh, KCNQ1 act)
CCN(C(=O)CSc1nc2ccccc2o1)c1c(N)n(Cc2ccccc2)c(=O)[nH]c1=O	none
O=C(CCCCCN1C(=O)[C@@H]2Cc3ccccc3CN2C1=O)Nc1ccccc1Cl	none
CCOc1ccc(NC(=O)CCN2C(=O)c3ccccc3C2=O)cc1	none
CC1=NNC(=O)/C1=C\c1cn(-c2ccccc2)nc1-c1ccccc1	none | KCNK9 inh conf inactive | Kir2-1 spec inactive | HEK293 Tl ctr inactive
O=C(NCC1CCCO1)C(c1ccco1)N(Cc1ccc(F)cc1)C(=O)CN1C(=O)c2ccccc2S1(=O)=O (centres undefined)	none
CCC1CCc2sc(C(=O)NCC(c3ccc(OC)cc3)N3CCCC3)cc2C1 (centres undefined)	none
O=c1c(/C=N/OCc2ccc(Cl)cc2Cl)c[nH]n1-c1cccc(Cl)n1	KCNQ1 block 7 | KCNK9 inh conf inactive | Kir2-1 spec inactive | HEK293 Tl ctr inactive
CCCC(c1nnnn1Cc1ccc(OC)cc1)N1CCN(c2ccccc2)CC1 (centres undefined)	none
CCCN(CCC)C(=O)c1ccc2nc(-c3ccc(OC)c(OC)c3)c(-c3ccc(OC)c(OC)c3)nc2c1	none
CN(Cc1ccccc1)C1CCCN(C(=O)c2ccc(Cl)s2)C1 (centres undefined)	none | KCNK9 inh conf inactive | Kir2-1 spec inactive | HEK293 Tl ctr inactive
COc1ccc(S(=O)(=O)n2nc(OC(=O)c3ccccc3)cc2N)cc1	none
COc1ccc(OC)c(C2SCCN2S(=O)(=O)c2cccc(C(F)(F)F)c2)c1 (centres undefined)	KCNK9 inh -15 | KCNK9 inh conf inactive | Kir2-1 spec inactive | HEK293 Tl ctr 60%
O=[N+]([O-])c1ccccc1/C=C\C=N\N1CCN(c2ccccc2)CC1	none
CCOc1ccc(S(=O)(=O)NNC(=S)Nc2ccc(Br)cc2)cc1	none
CNc1ccccc1C(C)(C)c1cc(-c2cccc([N+](=O)[O-])c2)no1	none
CCCCCCCCCCOC(=O)Cn1c(COc2ccccc2OC)[n+](C)c2ccccc21	Kir21 inh -17, KCNK9 inh -15 | KCNK9 inh conf 78% | Kir2-1 spec 84% | HEK293 Tl ctr 42%
Cc1noc(C)c1COc1ccccc1C(=O)NCCOc1ccccc1F	none (no result: Kir21 inh, hERG protect, KCNQ1 block, KCNK9 inh, KCNQ1 act)
CCCCCCCN(c1ccccc1)[C@@H]1C[C@H]2CCCC(=O)N3CC[C@@H](C1)[C@@H]23	none (no result: Kir21 inh, hERG protect, KCNQ1 block, KCNK9 inh, KCNQ1 act)
CCOC(=O)c1ccccc1NC(=S)N1CCC(C)CC1	none
Cc1cccc(-n2c(SCC(=O)NCC3CCCO3)nc3ccccc3c2=O)c1C (centres undefined)	none (no result: Kir21 inh, hERG protect, KCNQ1 block, KCNK9 inh, KCNQ1 act)
COc1ccc(N2CCN(c3nc(-c4cccs4)nc4ccccc34)CC2)cc1	KCNK9 inh -14 | KCNK9 inh conf 31% | Kir2-1 spec inactive | HEK293 Tl ctr 28%
O=C(Nc1cccc(S(=O)(=O)N2CCOCC2)c1)c1cc([N+](=O)[O-])ccc1N1CCOCC1	none
CC(c1ccccc1)n1c(N2CCN(C)CC2)nc2c1c(=O)[nH]c(=O)n2C (centres undefined)	none
O=C(COc1ccc2c(c1)OCO2)Nc1ccccc1F	none
Brc1ccc(-n2cnc(-c3ccccc3)c2)cc1	none
CC(=O)N/N=c1\sc2ccccc2n1C	none
COc1cccc(OC)c1OCCCCc1c(C)n[nH]c1C	none
CC1CCN(C(=O)c2[nH]cnc2C(=O)NCc2ccc(CNC(=O)OC(C)(C)C)cc2)CC1	none (no result: Kir21 inh, hERG protect, KCNQ1 block, KCNK9 inh, KCNQ1 act)
Cc1ccc(S(=O)(=O)/N=C2/NC(=O)/C(=C/c3cc([N+](=O)[O-])ccc3O)S2)cc1	none
CC(C)n1cc(/C=N/Nc2ccc(Cl)c(C(=O)O)c2)c2ccccc21	none
CCC(=O)c1ccc(OCC(=O)Nc2cccc(S(=O)(=O)N(C)c3ccccc3)c2)cc1	none (no result: Kir21 inh, hERG protect, KCNQ1 block, KCNK9 inh, KCNQ1 act)
C#Cc1ccc([C@H]2C=C(C(=O)N3CCOCC3)O[C@@H](OCC)[C@@H]2CCCO)cc1	none
Clc1cccc(COn2c(-c3ccc(Cl)cc3Cl)nc3ncccc32)c1	KCNK9 inh -8.8 | KCNK9 inh conf 46% | Kir2-1 spec inactive | HEK293 Tl ctr 35%
Nc1ccc2c(c1)C(O)c1cccc(C(=O)O)c1-2 (centres undefined)	none (no result: Kir21 inh, hERG protect, KCNQ1 block, KCNK9 inh, KCNQ1 act)
O=C1c2ccccc2C(=O)N1CCCCSc1nc2ccccc2o1	none | KCNK9 inh conf inactive | Kir2-1 spec inactive | HEK293 Tl ctr inactive
CCN(CC(=O)Nc1ccccc1OC)C(=O)c1cc(S(=O)(=O)N2CCCCCC2)ccc1OC	none
COc1ccc(N(C)S(=O)(=O)c2cccc(C(=O)OCC(=O)N(C)c3ccccc3)c2)cc1	none (no result: Kir21 inh, hERG protect, KCNQ1 block, KCNK9 inh, KCNQ1 act)
